The values below come from ChEMBL document CHEMBL1123369, “Synthesis and structure-activity relationships of new arylfluoronaphthyridine antibacterial agents” (1986).

Type in all cases: functional
For assay [1], the system named is Acinetobacter sp. Kind of assay: In vitro antibacterial activity against Acinetobacter species CMX669. An outline of the steps:
(§1)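 Twofold agar dilution in brain-heart infusion agar, test range 200 to 0.005 µg/mL, made from a 2000 µg/mL stock. Organisms grown overnight in BHI broth at 36 °C. About 10⁴ organisms inoculated per plate, then incubated 18 h at 36 °C. MIC taken as the lowest concentration giving no visible growth.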

Assay [2] deals with Streptococcus pyogenes. Kind of assay: In vitro antibacterial activity against Streptococcus pyogenes 930. The method in brief:
as §1

Assay [3] concerns Pseudomonas aeruginosa. Description: In vitro antibacterial activity against Pseudomonas aeruginosa K799/WT. The method in brief:
as §1

Assay [4] concerns Staphylococcus aureus. Kind of assay: In vitro antibacterial activity against Staphylococcus aureus CMX 686B. An outline of the steps:
as §1

For assay [5], the system named is Staphylococcus epidermidis. Kind of assay: In vitro antibacterial activity against Staphylococcus epidermidis 3519. An outline of the steps:
as §1

The subject of assay [6] is Staphylococcus aureus. Kind of assay: In vitro antibacterial activity against Staphylococcus aureus ATCC 6538P. The method in brief: as §1
Assay [7] deals with Pseudomonas aeruginosa. Kind of assay: In vitro antibacterial activity against Pseudomonas aeruginosa 5007. An outline of the steps:
as §1

Assay [8] concerns Escherichia coli. Kind of assay: In vitro antibacterial activity against Escherichia coli Juhl. An outline of the steps:
as §1

Assay [9] deals with Klebsiella aerogenes. Kind of assay: In vitro antibacterial activity against Enterobacter aerogenes ATCC 13048. The method in brief:
as §1

Assay [10] has as its system Klebsiella pneumoniae. Kind of assay: In vitro antibacterial activity against Klebsiella pneumoniae 8045. An outline of the steps:
as §1

Assay [11] has as its system Enterococcus faecium. Description: In vitro antibacterial activity against Streptococcus faecium ATCC 8043. An outline of the steps: as §1

For orientation: MIC means the smallest concentration in the dilution series that meets the test's criterion for growth inhibition. Read a high MIC as a less susceptible organism.

≈ marks a conversion by molar mass, not a printed value.

Consider `O=C(O)c1cn(-c2ccc(F)cc2)c2nc(N3CCC(O)C3)c(F)cc2c1=O` (stereo unspecified), for which the MIC was 0.39 µg/mL (≈ 1.01 µM) in [1]; 0.78 µg/mL (≈ 2.01 µM) in assay [2]; 3.1 µg/mL (≈ 8 µM) in assay [3]; 0.05 µg/mL (≈ 0.129 µM) in [4]; 0.2 µg/mL (≈ 0.516 µM) in [5]; 0.05 µg/mL (≈ 0.129 µM) in [6]. The MIC in [7] was 3.1 µg/mL (≈ 8 µM); in assay [8] it was 0.39 µg/mL (≈ 1.01 µM); in assay [9] it was 0.39 µg/mL (≈ 1.01 µM); in [10] it was 0.1 µg/mL (≈ 0.258 µM); in assay [11], 1.56 µg/mL (≈ 4.03 µM).
Consider `CCn1cc(C(=O)O)c(=O)c2cc(F)c(N3CCNCC3)cc21` [NORFLOXACIN], for which the minimum inhibitory concentration (MIC) in assay [1] came to 6.2 µg/mL (≈ 19.4 µM); in [2], 3.1 µg/mL (≈ 9.71 µM); in assay [3], 0.39 µg/mL (≈ 1.22 µM); in [4] it was 0.78 µg/mL (≈ 2.44 µM); in assay [5], 1.56 µg/mL (≈ 4.89 µM); in assay [6], 0.78 µg/mL (≈ 2.44 µM). Further, the MIC in assay [7] amounted to 0.39 µg/mL (≈ 1.22 µM); in [8], 0.1 µg/mL (≈ 0.313 µM); in assay [9] it was 0.2 µg/mL (≈ 0.626 µM); in [10] it was 0.1 µg/mL (≈ 0.313 µM); in [11], 0.78 µg/mL (≈ 2.44 µM).
Take `CC1CN(c2nc3c(cc2F)c(=O)c(C(=O)O)cn3-c2ccc(F)cc2)CCN1` (stereo unspecified): the MIC is 0.2 µg/mL (≈ 0.5 µM) in assay [1]; 3.1 µg/mL (≈ 7.74 µM) in assay [2]; 1.56 µg/mL (≈ 3.9 µM) in assay [3]; 0.78 µg/mL (≈ 1.95 µM) in assay [4]; 0.78 µg/mL (≈ 1.95 µM) in [5]; 0.39 µg/mL (≈ 0.974 µM) in [6]. The MIC in assay [7] was 1.56 µg/mL (≈ 3.9 µM); in assay [8], 0.05 µg/mL (≈ 0.125 µM); in assay [9], 12.5 µg/mL (≈ 31.2 µM); in [10], 0.02 µg/mL (≈ 0.05 µM); in assay [11], 6.2 µg/mL (≈ 15.5 µM).
As to `CN1CCN(c2nc3c(cc2F)c(=O)c(C(=O)O)cn3-c2ccc(F)cc2F)CC1`, the MIC in [1] worked out at 0.39 µg/mL (≈ 0.932 µM); in assay [2], 1.56 µg/mL (≈ 3.73 µM); in assay [3] it was 3.1 µg/mL (≈ 7.41 µM); in [4], 0.2 µg/mL (≈ 0.478 µM); in [5], 0.39 µg/mL (≈ 0.932 µM); in assay [6] it was 0.2 µg/mL (≈ 0.478 µM). The MIC stood at 3.1 µg/mL (≈ 7.41 µM) in assay [7]; 0.39 µg/mL (≈ 0.932 µM) in assay [8]; 0.39 µg/mL (≈ 0.932 µM) in assay [9]; 0.39 µg/mL (≈ 0.932 µM) in [10]; 1.56 µg/mL (≈ 3.73 µM) in [11].
With `CN1CCN(c2cc3c(cc2F)c(=O)c(C(=O)O)cn3-c2ccc(F)cc2)CC1.Cl` [DIFLOXACIN HYDROCHLORIDE], the MIC in assay [1] was 0.78 µg/mL; in assay [2] it was 1.56 µg/mL; in assay [3], 1.56 µg/mL; in [4], 0.2 µg/mL; in assay [5], 0.39 µg/mL; in assay [6] it was 0.2 µg/mL. The MIC turned out to be 0.78 µg/mL in assay [7]; 0.2 µg/mL in [8]; 0.78 µg/mL in assay [9]; 0.1 µg/mL in assay [10]; 1.56 µg/mL in [11].
`O=C(O)c1cn(-c2ccccc2)c2nc(N3CCNCC3)c(F)cc2c1=O`: the MIC in assay [1] was 1.56 µg/mL (≈ 4.23 µM); in assay [2], 6.2 µg/mL (≈ 16.8 µM); in [3], 1.56 µg/mL (≈ 4.23 µM); in [4], 1.56 µg/mL (≈ 4.23 µM); in [5], 1.56 µg/mL (≈ 4.23 µM); in [6] it was 1.56 µg/mL (≈ 4.23 µM). Also, the MIC in [7] was found to be 1.56 µg/mL (≈ 4.23 µM); in [8], 0.2 µg/mL (≈ 0.543 µM); in assay [9], 0.39 µg/mL (≈ 1.06 µM); in assay [10], 0.1 µg/mL (≈ 0.271 µM); in assay [11], 50 µg/mL (≈ 136 µM).
